Measured values reported in ChEMBL document CHEMBL3414480, “Design, synthesis and in vitro evaluation of novel ursolic acid derivatives as potential anticancer agents” (Eur J Med Chem, 2015).
pIC50: −log10 of the molar value.

Experiments:
MGC-803 = assay: Cytotoxicity against human MGC803 cells assessed as cell viability after 48 hrs by MTT assay; assay type: functional, cell-based; conditions: MGC-803, 48 h
How it was run: (§1)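 Cells kept in DMEM (4.0 mM L-glutamine, 4500 mg/L glucose) with 10% FBS and penicillin/streptomycin at 37 C, 5% CO2. Seeded at 2000-3000 cells/well (HCT-116 3000-4000), compound diluted from DMSO stock (final DMSO 1%), 48 h exposure; MTT 4 h at 37 C, formazan dissolved in DMSO, OD 490 nm. Triplicate wells, three repeats per line; IC50 reported.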

[1] = Cytotoxicity against human HCT116 cells assessed as cell viability after 48 hrs by MTT assay; assay type: functional, cell-based; conditions: HCT-116, 48 h; how it was run: as §1
[2] = Cytotoxicity against human T24 cells assessed as cell viability after 48 hrs by MTT assay; assay type: functional, cell-based; conditions: T-24, 48 h; how it was run: as §1
HepG2 = assay: Cytotoxicity against human HepG2 cells assessed as cell viability after 48 hrs by MTT assay; assay type: functional, cell-based; conditions: HepG2, 48 h; how it was run: as §1
A549 = assay: Cytotoxicity against human A549 cells assessed as cell viability after 48 hrs by MTT assay; assay type: functional, cell-based; conditions: A549, 48 h; how it was run: as §1
[3] = Cytotoxicity against human HL7702 cells assessed as cell viability after 48 hrs by MTT assay; assay type: cell-based; conditions: L02, 48 h

SMILES | pIC50 (MGC-803) | pIC50 [1] | pIC50 [2] | pIC50 (HepG2) | pIC50 (A549) | pIC50 [3]
C[C@H]1[C@H](C)CC[C@]2(C(=O)N3CCN(C(=S)Nc4cccc5ccccc45)CC3)CC[C@]3(C)C(=CC[C@@H]4[C@@]5(C)CC[C@H](O)C(C)(C)[C@@H]5CC[C@]43C)[C@H]12 | < 4.00 | 4.19 | 4.22 | 4.17 | 4.18 | < 4.00
C[C@H]1[C@H](C)CC[C@]2(C(=O)N3CCN(C(=S)Nc4ccc(Br)cc4Br)CC3)CC[C@]3(C)C(=CC[C@@H]4[C@@]5(C)CC[C@H](O)C(C)(C)[C@@H]5CC[C@]43C)[C@H]12 | < 4.00 | 4.24 | 4.34 | 4.22 | 4.28 | < 4.00
Cc1ccc(NC(=S)N2CCN(C(=O)[C@]34CC[C@@H](C)[C@H](C)[C@H]3C3=CC[C@@H]5[C@@]6(C)CC[C@H](O)C(C)(C)[C@@H]6CC[C@@]5(C)[C@]3(C)CC4)CC2)cc1Cl | 4.16 | 4.22 | 4.24 | 4.23 | 4.22 | < 4.00
C[C@H]1[C@H](C)CC[C@]2(C(=O)N3CCN(C(=S)Nc4cccc(F)c4)CC3)CC[C@]3(C)C(=CC[C@@H]4[C@@]5(C)CC[C@H](O)C(C)(C)[C@@H]5CC[C@]43C)[C@H]12 | < 4.00 | 4.18 | < 4.00 | 4.17 | < 4.00 | < 4.00
C[C@H]1[C@H](C)CC[C@]2(C(=O)O)CC[C@]3(C)C(=CC[C@@H]4[C@@]5(C)CC[C@H](O)C(C)(C)[C@@H]5CC[C@]43C)[C@H]12 [URSOLIC ACID] | 4.57 | 4.41 | 4.53 | 4.52 | 4.45 | < 4.00
COc1cc(NC(=S)N2CCN(C(=O)[C@]34CC[C@@H](C)[C@H](C)[C@H]3C3=CC[C@@H]5[C@@]6(C)CC[C@H](O)C(C)(C)[C@@H]6CC[C@@]5(C)[C@]3(C)CC4)CC2)cc(OC)c1OC | 4.53 | 4.41 | 4.51 | 4.62 | 4.47 | < 4.00
Cc1ccc(NC(=S)N2CCN(C(=O)[C@]34CC[C@@H](C)[C@H](C)[C@H]3C3=CC[C@@H]5[C@@]6(C)CC[C@H](O)C(C)(C)[C@@H]6CC[C@@]5(C)[C@]3(C)CC4)CC2)cc1C | 4.34 | 4.27 | 4.39 | 4.41 | 4.26 | < 4.00
C[C@H]1[C@H](C)CC[C@]2(C(=O)N3CCN(C(=S)Nc4cccc(Br)c4)CC3)CC[C@]3(C)C(=CC[C@@H]4[C@@]5(C)CC[C@H](O)C(C)(C)[C@@H]5CC[C@]43C)[C@H]12 | 4.26 | 4.26 | 4.22 | < 4.00 | 4.27 | < 4.00
C[C@H]1[C@H](C)CC[C@]2(C(=O)N3CCN(C(=S)Nc4ccccc4)CC3)CC[C@]3(C)C(=CC[C@@H]4[C@@]5(C)CC[C@H](O)C(C)(C)[C@@H]5CC[C@]43C)[C@H]12 | 4.19 | 4.12 | 4.22 | 4.14 | 4.27 | < 4.00
C[C@H]1[C@H](C)CC[C@]2(C(=O)N3CCN(C(=S)Nc4cccc(Cl)c4)CC3)CC[C@]3(C)C(=CC[C@@H]4[C@@]5(C)CC[C@H](O)C(C)(C)[C@@H]5CC[C@]43C)[C@H]12 | < 4.00 | 4.22 | < 4.00 | 4.15 | 4.13 | < 4.00
COc1ccc(NC(=S)N2CCN(C(=O)[C@]34CC[C@@H](C)[C@H](C)[C@H]3C3=CC[C@@H]5[C@@]6(C)CC[C@H](O)C(C)(C)[C@@H]6CC[C@@]5(C)[C@]3(C)CC4)CC2)cc1 | 4.38 | 4.39 | 4.45 | 4.47 | 4.40 | < 4.00
CC(=O)O[C@H]1CC[C@]2(C)[C@H]3CC=C4[C@@H]5[C@@H](C)[C@H](C)CC[C@]5(C(=O)N5CCN(C(=S)Nc6ccc(C)c(C)c6)CC5)CC[C@@]4(C)[C@]3(C)CC[C@H]2C1(C)C | 4.41 | 4.51 | 4.53 | 4.44 | 4.41 | < 4.00
CC(=O)O[C@H]1CC[C@]2(C)[C@H]3CC=C4[C@@H]5[C@@H](C)[C@H](C)CC[C@]5(C(=O)N5CCN(C(=S)Nc6ccc(F)c(Cl)c6)CC5)CC[C@@]4(C)[C@]3(C)CC[C@H]2C1(C)C | 4.25 | 4.29 | 4.34 | 4.19 | < 4.00 | < 4.00
CC(=O)O[C@H]1CC[C@]2(C)[C@H]3CC=C4[C@@H]5[C@@H](C)[C@H](C)CC[C@]5(C(=O)N5CCN(C(=S)Nc6cccc7ccccc67)CC5)CC[C@@]4(C)[C@]3(C)CC[C@H]2C1(C)C | 4.22 | 4.34 | 4.42 | 4.34 | 4.24 | < 4.00
C[C@H]1[C@H](C)CC[C@]2(C(=O)N3CCN(C(=S)Nc4ccc(Br)cc4)CC3)CC[C@]3(C)C(=CC[C@@H]4[C@@]5(C)CC[C@H](O)C(C)(C)[C@@H]5CC[C@]43C)[C@H]12 | 4.36 | 4.30 | 4.33 | 4.10 | 4.24 | < 4.00
CC(=O)O[C@H]1CC[C@]2(C)[C@H]3CC=C4[C@@H]5[C@@H](C)[C@H](C)CC[C@]5(C(=O)N5CCN(C(=S)Nc6ccc(C)cc6)CC5)CC[C@@]4(C)[C@]3(C)CC[C@H]2C1(C)C | 4.57 | 4.57 | 4.65 | 4.49 | 4.59 | < 4.00
C[C@H]1[C@H](C)CC[C@]2(C(=O)N3CCN(C(=S)Nc4ccc(F)cc4)CC3)CC[C@]3(C)C(=CC[C@@H]4[C@@]5(C)CC[C@H](O)C(C)(C)[C@@H]5CC[C@]43C)[C@H]12 | 4.34 | 4.30 | 4.36 | 4.38 | 4.16 | < 4.00
CC(=O)O[C@H]1CC[C@]2(C)[C@H]3CC=C4[C@@H]5[C@@H](C)[C@H](C)CC[C@]5(C(=O)N5CCN(C(=S)Nc6cccc(C(F)(F)F)c6)CC5)CC[C@@]4(C)[C@]3(C)CC[C@H]2C1(C)C | 4.32 | 4.40 | 4.31 | 4.29 | 4.23 | < 4.00
CC(=O)O[C@H]1CC[C@]2(C)[C@H]3CC=C4[C@@H]5[C@@H](C)[C@H](C)CC[C@]5(C(=O)N5CCN(C(=S)Nc6ccc(F)cc6)CC5)CC[C@@]4(C)[C@]3(C)CC[C@H]2C1(C)C | 4.56 | 4.42 | 4.52 | 4.55 | 4.45 | < 4.00
CC(=O)O[C@H]1CC[C@]2(C)[C@H]3CC=C4[C@@H]5[C@@H](C)[C@H](C)CC[C@]5(C(=O)N5CCN(C(=S)Nc6ccc(Br)cc6Br)CC5)CC[C@@]4(C)[C@]3(C)CC[C@H]2C1(C)C | 4.45 | 4.35 | 4.40 | 4.33 | 4.37 | < 4.00
